ChEMBL document CHEMBL4422635, “Structure-Based Discovery of a Subtype-Selective Inhibitor Targeting a Transient Receptor Potential Vanilloid Channel” (J Med Chem, 2019)
Residue numbers refer to the chain shown, from its start. Activity calls are given as the source filed them. The calls are words filed in the database; no cut-off is given here.

What was measured:
Format in all cases: cell-based
[1] = tested on: Transient receptor potential cation channel subfamily V member 1 (Mus musculus), Q704Y3 [S513F]; experiment: Antagonist activity at mouse TRPV1 S513F mutant expressed in HEK293T cells assessed as inhibition of 2-APB evoked currents at 0.3 to 10 uM at -60 mV holding potential by whole-cell patch clamp assay
Method in brief: (§1)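 Whole-cell voltage clamp of transiently transfected HEK293T cells co-expressing GFP, recorded 36-96 h post-transfection. Hold -60 mV; pipettes 3-7 MΩ. Bath 165 mM NaCl, 10 mM HEPES pH 7.3; pipette 140 mM KCl, 10 mM HEPES pH 7.3. Room temperature (~25 °C). IC50 from Hill fits of I/I0, the current ratio after vs before inhibitor; mean ± SEM.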

[2] = tested on: T1, Transient receptor potential cation channel subfamily V member 2 (Mus musculus), Q9WTR1 [F467S]; experiment: Antagonist activity at mouse TRPV2 F467S mutant expressed in HEK293T cells assessed as inhibition of 2-APB evoked currents at -60 mV holding potential by whole-cell patch clamp assay; method in brief: as §1
T1 sequence (whole entry): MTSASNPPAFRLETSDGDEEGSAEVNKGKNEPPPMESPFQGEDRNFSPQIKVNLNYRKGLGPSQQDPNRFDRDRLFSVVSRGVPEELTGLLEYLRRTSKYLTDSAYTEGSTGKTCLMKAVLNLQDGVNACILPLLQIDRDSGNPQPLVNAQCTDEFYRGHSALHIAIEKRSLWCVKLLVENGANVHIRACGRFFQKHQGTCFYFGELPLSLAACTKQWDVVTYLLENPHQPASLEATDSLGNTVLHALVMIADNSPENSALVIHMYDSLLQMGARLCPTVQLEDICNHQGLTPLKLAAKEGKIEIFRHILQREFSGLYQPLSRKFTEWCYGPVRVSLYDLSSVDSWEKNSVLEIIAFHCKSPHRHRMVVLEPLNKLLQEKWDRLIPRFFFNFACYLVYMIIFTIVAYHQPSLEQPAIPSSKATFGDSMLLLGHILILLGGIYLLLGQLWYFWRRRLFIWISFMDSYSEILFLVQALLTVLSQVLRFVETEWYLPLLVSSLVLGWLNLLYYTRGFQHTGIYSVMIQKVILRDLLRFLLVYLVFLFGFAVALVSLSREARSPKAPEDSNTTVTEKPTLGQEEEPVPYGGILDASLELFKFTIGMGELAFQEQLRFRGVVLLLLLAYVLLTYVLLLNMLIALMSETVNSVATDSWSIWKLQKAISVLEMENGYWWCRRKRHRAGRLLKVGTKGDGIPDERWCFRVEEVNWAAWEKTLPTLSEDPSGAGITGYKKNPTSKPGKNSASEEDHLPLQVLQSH

[3] = tested on: T2, Transient receptor potential cation channel subfamily V member 2 (Mus musculus), Q9WTR1 [L505T]; experiment: Antagonist activity at mouse TRPV2 L505T mutant expressed in HEK293T cells assessed as inhibition of 2-APB evoked currents at -60 mV holding potential by whole-cell patch clamp assay; method in brief: as §1
T2 sequence (whole entry): T1 sequence (whole entry) with S467F, L505T

[4] = species: Mus musculus; experiment: Antagonist activity at mouse LPA-induced TRPV2/LPAR1 expressed in HEK293T cells assessed as inhibition of 2-APB evoked currents at 1 uM after 3 mins in presence of AM966 by whole-cell patch clamp assay; method in brief: as §1
[5] = tested on: T3, Transient receptor potential cation channel subfamily V member 2 (Mus musculus), Q9WTR1 [Q525A]; experiment: Antagonist activity at mouse TRPV2 Q525A mutant expressed in HEK293T cells assessed as inhibition of 2-APB evoked currents at -60 mV holding potential by whole-cell patch clamp assay; method in brief: as §1
T3 sequence (whole entry): T1 sequence (whole entry) with S467F, Q525A

[6] = species: Homo sapiens; experiment: Inhibition of LPA-induced TRPV2/LPAR1 mediated cell migration in human PC3M cells at 0.1 uM after 24 hrs by transwell migration assay

Sequence of Transient receptor potential cation channel subfamily V member 1 (Mus musculus), Q704Y3 [S513F] (Q704Y3 whole entry S513F): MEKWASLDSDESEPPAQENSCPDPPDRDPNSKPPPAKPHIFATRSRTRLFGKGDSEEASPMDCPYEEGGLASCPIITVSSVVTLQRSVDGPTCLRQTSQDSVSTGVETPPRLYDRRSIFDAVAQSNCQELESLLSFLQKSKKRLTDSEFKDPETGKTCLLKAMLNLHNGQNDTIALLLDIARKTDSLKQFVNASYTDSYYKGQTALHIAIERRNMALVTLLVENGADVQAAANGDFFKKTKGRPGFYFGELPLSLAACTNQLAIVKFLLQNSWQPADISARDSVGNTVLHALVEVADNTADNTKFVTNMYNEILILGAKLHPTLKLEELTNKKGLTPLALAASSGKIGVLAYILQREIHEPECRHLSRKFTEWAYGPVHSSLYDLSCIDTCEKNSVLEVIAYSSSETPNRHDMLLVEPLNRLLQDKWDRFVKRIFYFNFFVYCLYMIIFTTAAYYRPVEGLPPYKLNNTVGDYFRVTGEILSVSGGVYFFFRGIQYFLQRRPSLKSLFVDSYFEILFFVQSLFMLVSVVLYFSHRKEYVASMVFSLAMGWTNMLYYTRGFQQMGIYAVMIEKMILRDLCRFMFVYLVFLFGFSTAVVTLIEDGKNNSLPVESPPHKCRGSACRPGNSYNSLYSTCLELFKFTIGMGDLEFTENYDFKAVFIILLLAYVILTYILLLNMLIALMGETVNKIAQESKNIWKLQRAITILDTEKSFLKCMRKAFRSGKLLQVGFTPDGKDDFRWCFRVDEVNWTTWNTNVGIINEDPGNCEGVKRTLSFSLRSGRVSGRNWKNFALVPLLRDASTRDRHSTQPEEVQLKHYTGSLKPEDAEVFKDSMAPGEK

## CCCN(C)c1cc(C(F)(F)F)nc(SCCC(=O)NCc2ccco2)n1
[1]
  inhibition: inactive
[2]
  inhibition: inactive
[3]
  inhibition: inactive
[4]
  inhibition: inactive
[5]
  inhibition: inactive
[6]
  inhibition: Active
